Published values collected from several papers.
Each line is one published result; the experiments were not run side by side.
Target: Serine/threonine-protein kinase 17A (STK17A, Homo sapiens, UniProt Q9UEE5)

Compound	assay	conditions	measurement	value
Clc1ccc(Nc2nnc(Cc3ccncc3)c3ccccc23)cc1	cell-free assay	0.5 µM	remaining signal	99.4%
Cc1ccc(Nc2nccc(N(C)c3ccc4c(C)n(C)nc4c3)n2)cc1S(N)(=O)=O	cell-free assay	10 µM	inhibition	14%
O=C1CCc2cc(Nc3cc(OC4CCOCC4)c([N+](=O)[O-])cc3Cl)ccc2N1	cell-free assay, competition with immobilised ligand	1 µM	remaining binding	95%
CC(C)c1ccc(NC(=O)c2cccs2)c(-c2nc3ccccc3[nH]c2=O)c1	enzyme activity, inhibitor	1 µM	activity vs control	91%
Cc1nn(CC(F)(F)F)cc1Nc1ncc(C2CC2)c(NCCCNC(=O)C2CCC2)n1	enzyme activity, inhibitor, radiometric	1 µM	remaining activity	25%
N#CCCc1ccc2c(c1)-c1[nH]c3ccc([N+](=O)[O-])cc3c1CC(=O)N2	cell-free assay	0.5 µM	remaining signal	46.8%
CCCS(=O)(=O)Nc1ccc(F)c(C(=O)c2c[nH]c3ncc(-c4ccc(Cl)cc4)cc23)c1F	enzyme activity, inhibitor	1 µM	inhibition	< 10%
Cc1nn(CC(F)(F)F)cc1Nc1nccc(NCc2ccc(S(N)(=O)=O)cc2)n1	enzyme activity, inhibitor, radiometric	1 µM	remaining activity	103%
COc1cc2ncnc(Nc3ccc(F)c(Cl)c3)c2cc1OCCCN1CCOCC1	cell-free assay	0.5 µM	remaining signal	96%
COc1ccc2cc(OCC3(C(=O)O)CN(C(=O)c4ccc(F)cc4)C3)ccc2c1	cell-free assay, competition with immobilised ligand	1 µM	remaining binding	81%
NS(=O)(=O)c1ccc(CNc2ccnc(Nc3cccc(NC(=O)N4CCCC4)c3)n2)cc1	enzyme activity, inhibitor, radiometric	1 µM	remaining activity	82%
Cc1cc(NC(=O)c2cccc3cc(-c4cccc5[nH]nc(N)c45)ccc23)ccc1F	enzyme activity, inhibitor	0.1 µM	activity vs control	81%
CN1CCc2cc(Nc3ncc(C4CC4)c(NCCCNC(=O)C4CCC4)n3)ccc2C1	enzyme activity, inhibitor, radiometric	1 µM	remaining activity	3%
Nc1ncnc2occ(-c3ccc(NC(=O)Nc4cc(C(F)(F)F)ccc4F)cc3)c12	cell-free assay	20 µM	remaining signal	55%
CC(=O)C1=C(C)N(c2cccc(C(F)(F)F)c2)C(=O)N[C@@H]1c1ccc(C#N)nc1	cell-free assay, competition with immobilised ligand	1 µM	remaining binding	93.7%
NS(=O)(=O)c1ccc(CNc2nc(Nc3cccc(NC(=O)N4CCCC4)c3)ncc2C2CC2)cc1	enzyme activity, inhibitor, radiometric	1 µM	remaining activity	79%
C=CC(=O)Nc1cc(Nc2nccc(Nc3cc(Cl)c(F)cc3C(C)(C)O)n2)c(OC)cc1N1CC[C@@H](N(C)C)C1	enzyme activity, inhibitor	1 µM	inhibition	1%
C[C@@H](c1cccc(C#N)c1)n1cc(Cl)cc(C(N)=O)c1=N	cell-free assay, competition with immobilised ligand	1 µM	remaining binding	89%
O=C1Nc2ccc(Cl)cc2C1=Cc1cc(Cl)c(O)c(Cl)c1	cell-free assay	0.5 µM	remaining signal	78.9%
CS(=O)(=O)N1CCCC(NC(=O)[C@H](CCC2CCCCC2)NC(=O)c2ccc(CNc3ncnc4c3nnn4-c3ccccc3)cc2)C1 (stereo partly shown)	cell-free assay, competition with immobilised ligand	0.1 µM	remaining binding	100%
CNC(=O)c1cc(Oc2ccc(NC(=O)Nc3ccc(Cl)c(C(F)(F)F)c3)cc2)ccn1	cell-free assay	0.3 µM	inhibition	-8%
CC(=O)c1c(NS(C)(=O)=O)c2cc(-c3ccc(Cl)cc3)c(-c3ccc(Cl)cc3Cl)nc2n(C)c1=O	cell-free assay, competition with immobilised ligand	1 µM	remaining binding	88%
O=C(NCCCNc1ccnc(Nc2cccc(NC(=O)N3CCCC3)c2)n1)C1CCC1	enzyme activity, inhibitor, radiometric	1 µM	remaining activity	18%
CCCOc1ccc([C@H]2[C@H](C(=O)O)[C@@H](c3ccc4c(c3)OCO4)CN2CC(=O)Nc2c(CC)cccc2CC)cc1	cell-free assay, competition with immobilised ligand	1 µM	remaining binding	92%
Cc1nn(CC(F)(F)F)cc1Nc1ncc(C2CC2)c(NCCc2c[nH]cn2)n1	enzyme activity, inhibitor, radiometric	1 µM	remaining activity	107%
